The list is not random: actives were taken first. Their share in the collection is about 1.1%.
FAS-TE inh = blocks the thioesterase domain of human fatty acid synthase. AID 602261. P49327. inhibition, % at 15 µM. 0.67% of 360,000 active. recombinant FAS-TE, OMFH fluorogenic substrate, fluorescence endpoint;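 active = compounds whose normalised, plate-corrected inhibition of enzyme fluorescence in the single-dose primary screen is 50% or more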
hiPSC survival = hiPSC single-cell survival enhancement; ATPlite luminescence; 100% = ROCK inhibitor wells, 0% = DMSO; AID 602274; survival enhancement, % at 20 µM; 0.044% of 360,000 active; in the data active = survival enhancement above about 18%;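 note: cells exposed to compounds for 16 hours before the ATP read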
ABCB6 inh MLPCN = inhibitors of human ABC transporter ABCB6; 0.19% of 360,000 active; Q9NP58; K562-ABCB6 porphyrin accumulation, flow cytometry, 1 h; active compounds read low; AID 602162; fluorescence ratio to DMSO, % at 10 µM;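 active = fluorescence ratio to DMSO below 75%, the collection mean minus 3 SD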;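 note: signal is porphyrin accumulated inside mitochondria; lower ratio means ABCB6 inhibition with less porphyrin fluorescence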
Target sequence (Q9NP58 whole entry, looked up): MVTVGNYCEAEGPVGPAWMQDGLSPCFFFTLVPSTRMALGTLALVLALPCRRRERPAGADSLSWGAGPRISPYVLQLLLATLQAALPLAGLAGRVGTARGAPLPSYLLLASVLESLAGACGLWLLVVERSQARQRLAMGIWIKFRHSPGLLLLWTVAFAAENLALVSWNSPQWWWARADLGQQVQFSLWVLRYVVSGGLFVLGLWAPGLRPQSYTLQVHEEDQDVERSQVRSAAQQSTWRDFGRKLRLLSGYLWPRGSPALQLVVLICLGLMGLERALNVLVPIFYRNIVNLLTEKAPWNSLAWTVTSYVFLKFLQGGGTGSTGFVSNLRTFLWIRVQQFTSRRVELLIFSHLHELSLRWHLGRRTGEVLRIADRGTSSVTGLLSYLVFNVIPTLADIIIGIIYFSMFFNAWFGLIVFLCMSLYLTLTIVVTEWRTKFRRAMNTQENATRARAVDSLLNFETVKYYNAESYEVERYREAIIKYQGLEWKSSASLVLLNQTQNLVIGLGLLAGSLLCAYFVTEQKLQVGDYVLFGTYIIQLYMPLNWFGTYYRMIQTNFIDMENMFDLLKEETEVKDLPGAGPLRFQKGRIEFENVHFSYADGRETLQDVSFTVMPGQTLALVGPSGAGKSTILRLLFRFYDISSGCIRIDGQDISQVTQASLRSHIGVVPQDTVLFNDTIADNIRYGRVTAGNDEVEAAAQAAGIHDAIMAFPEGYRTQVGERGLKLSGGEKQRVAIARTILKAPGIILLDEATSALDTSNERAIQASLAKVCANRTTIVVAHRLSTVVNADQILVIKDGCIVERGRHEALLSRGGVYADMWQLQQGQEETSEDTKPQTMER
SENP1 inh = inhibitors of human SENP1 SUMO protease catalytic domain. AID 624204. inhibition, % at 10 µM. 0.21% of 360,000 active. Q9P0U3. recombinant SENP1 catalytic domain, CyPet-SUMO1-YPet FRET cleavage;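 active = inhibition at least 30% at 10 µM, raw YFP signal under a set limit, fluorescence ratio 0.5 to 1.5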
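system = hSENP1 catalytic domain, recombinant | reagent = SFCypet-SUMO1-SFYpet substrate at 25 nM | doses = one dose per compound, 10 µM, 0.5% DMSO | incubation = enzyme reaction for 50 min at room temperature, dark | measured by = FRET, CFP and YFP emission | controls = no-enzyme low, enzyme-DMSO high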
FAS-TE inh conf = confirmation of human fatty acid synthase thioesterase inhibitors; 45% of 2,300 active; recombinant FAS-TE, OMFH fluorogenic substrate, fluorescence; AID 624325; inhibition, % at 15 µM; shares compounds with FAS-TE inh;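 active = compounds inhibiting the enzyme by at least 50% at 15 µM in any one of the replicates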
SENP1 inh conf = confirmation of human SENP1 SUMO protease inhibitors; recombinant SENP1, CyPet-SUMO1-YPet FRET cleavage; shares compounds with SENP1 inh; inhibition, % at 10 µM; 34% of 520 active; in the data active = inhibition mostly above about 35%, no sharp cut-off; inactive = mostly below about 32%
SENP1 kin conf = SENP1 (human) inhibition, kinetic confirmation | shares compounds with SENP1 inh | recombinant SENP1, CyPet-SUMO1-YPet FRET kinetic cleavage | inhibition, % at 10 µM | 26% of 520 active | AID 651690; in the data active = inhibition mostly above about 32%, no sharp cut-off; inactive = mostly below about 29%
Numbers stand for hits; i = inactive; nt = no result given; ! = not active in a repeat.

SMILES	FAS-TE inh	hiPSC survival	ABCB6 inh MLPCN	SENP1 inh	SENP1 inh conf	SENP1 kin conf	others
Cc1ccccc1C(=O)Nc1ccccc1C(=O)N1CCC(C)CC1	i	i	i	i	nt	nt
O=C(N/N=C/c1cccnc1)c1cccc(Br)c1	i	i	i	31.2	i	i
N=c1occ(C(=O)c2cc(F)ccc2O)cc1C(=O)NC1CCCCC1	i	i	i	30.3	i	i
Cn1c(=O)oc2cc(S(=O)(=O)N3CCN(c4ccccc4F)CC3)ccc21	i	i	i	i	nt	nt
Cc1ccc([N+](=O)[O-])cc1NC(=S)NC(=O)C(C)(C)C	i	i	i	i	nt	nt
CC(C)(C)C(=O)NC(=S)Nc1ccc(F)cc1	i	i	i	i	nt	nt
Cc1ccc(S(=O)(=O)N(C)C)cc1-n1c(SCC(=O)Nc2ccc(F)c(F)c2F)nc2ccccc2c1=O	68	i	i	i	nt	nt	FAS-TE inh conf=i
COc1cccc(CNC(=O)Cc2ccc(-c3ccccc3)cc2)c1	i	i	i	55.2	i	i
Cc1ccc2oc(=O)c3cnn(CC(=O)NCCN(C)C)c3c2c1	i	i	i	i	nt	nt
COc1cccc(-c2nc(SC)nc3sc(C(=O)NC(C)(C)C)c(N)c23)c1	i	i	i	37.4	47.9	37.2
COC(=O)C(CCCCNC(=O)c1ccc([N+](=O)[O-])cc1)NC(=O)c1ccc([N+](=O)[O-])cc1 (stereo not drawn)	50.1	i	i	i	nt	nt	FAS-TE inh conf=52.4
CCOC(=O)N1CCN(S(=O)(=O)c2ccc(C(=O)NNc3nc4c(C)cccc4s3)cc2)CC1	i	i	i	35.3	i	41.8
CC(C)C(NC(=O)c1ccc(Cl)cc1)C(=O)NCC1CCCO1 (stereo not drawn)	i	i	i	i	nt	nt
Cc1ccccc1Cn1ccc(NC(=O)c2nn(C)cc2[N+](=O)[O-])n1	i	i	i	i	nt	nt
CCSc1nnc(NC(=O)c2nc(S(=O)(=O)Cc3ccc(F)cc3)ncc2Cl)s1	i	i	i	i	nt	nt
O=C(NCCc1ccccc1F)C1CCC(=O)N(Cc2ccc(Cl)cc2)C1 (stereo not drawn)	i	i	i	i	nt	nt
COc1cc(/C=C2\CCCc3c2nc2ccccc2c3C(=O)O)cc(Br)c1O	i	i	i	56.0	97.0	66.9
C#CC(=O)N(c1cccc(OC)c1)C(C(=O)NC1CCCC1)c1cccs1 (stereo not drawn)	i	i	i	i	nt	nt
O=C(CN1C(=O)CSc2ncccc21)Nc1ccccc1F	i	i	i	i	nt	nt
CC(C(=O)c1ccc(Br)cc1)[n+]1cccc2ccccc21 (stereo not drawn)	i	i	i	51.9	i	i
N#C/C(=C\C=C\c1ccccc1[N+](=O)[O-])c1nc(-c2ccc3c(c2)OCO3)cs1	i	i	i	53.5	i	i
O=C1Nc2ccccc2N(O)N1c1ccc(Cl)c(Cl)c1	i	i	i	i	nt	nt
Clc1cc2c(nn1)Nc1ccccc1S2	i	i	i	31.4	i	i
S=C(Nc1ccc(Nc2ccccc2)cc1)N1CCN(c2ncccn2)CC1	i	i	i	i	nt	nt
COc1cc(/C=N/N2CCN(Cc3ccccc3)CC2)cc(OC)c1OC(C)=O	i	i	i	i	nt	nt
SMILES	FAS-TE inh	hiPSC survival	ABCB6 inh MLPCN	SENP1 inh	SENP1 inh conf	SENP1 kin conf	others
COc1ccccc1Cc1c(-c2cccc(Br)c2)nc2ccc(Cl)cn12	i	i	i	33.0	i	i
O=[N+]([O-])c1ccc(Oc2cccc3cccnc23)c([N+](=O)[O-])c1	i	i	i	76.2	i	i
O=C(COc1ccccc1)N1CCCCCCC1	i	i	i	i	nt	nt
N#Cc1ccc(-c2nc3ccc(Cl)cn3c2Cc2ccccc2C(F)(F)F)cc1	i	i	i	48.5	54.8	45.0
O=C(O)Cn1c(O)c(C2=c3ccccc3=NC2=O)sc1=O	i	i	i	66.3	66.7	35.8
O=C(C[C@H]1C[C@H](C(=O)N2CCOCC2)[C@@]2(CCC3CCCC3)c3[nH]c4ccc(Cl)cc4c3CCN2C1=O)NCCN1CCOCC1	84.6	i	i	i	nt	nt	FAS-TE inh conf=76.3
CC(C)(C)c1ccc(C(=O)OCCNC(=O)c2c(Cl)nc3ccccn23)cc1	66	i	i	i	nt	nt	FAS-TE inh conf=75
CN(C)CCNc1ccc(CO)c2oc3ccc(O)cc3c(=O)c12	i	i	i	58.5	64.6	38.8
O=C(CSc1nc2cc(Cl)ccc2c(=O)n1Cc1ccco1)Nc1ccc(S(=O)(=O)N2CCOCC2)cc1	88	i	i	i	nt	nt	FAS-TE inh conf=i
O=C1CCCc2c1cc(C(=O)Nc1ccc(Br)cn1)c(=O)n2-c1ccccc1	i	i	i	69.8	i	i
C[C@@H]1CN([C@@H](C)CO)C(=O)c2cc(C#CCN(C)C)cnc2O[C@H]1CN(C)Cc1ccc2c(c1)OCO2	i	i	i	i	nt	nt
C#CCOC(=O)c1cc(Cl)c(=O)n(Cc2ccc(Cl)cc2Cl)c1	i	i	i	i	nt	nt
Cc1cc(NC(=O)CC(C)C)c(=O)n(Cc2ccccc2F)c1	i	i	i	i	nt	nt
COc1ccc(Cn2c(C)nc3ccc([N+](=O)[O-])cc3c2=O)cc1	70.0	i	i	i	nt	nt	FAS-TE inh conf=47.8
CCN(CC)CCNc1ccc(CO)c2oc3cc(Cl)ccc3c(=O)c12	i	i	i	47.5	55.4	35.0
Cc1cccc(C)c1-n1nnnc1-c1nc2cc3ccccc3cc2[nH]c1=O	i	i	i	62.5	61.6	44.6
COc1ccccc1Cc1c(-c2ccc(Cl)cc2)nc2ccc(Br)cn12	i	i	i	42.0	i	i
O=C(N/N=C/c1cc(Br)c(Br)o1)c1cccnc1	i	i	i	34.7	i	i
CCOC(=O)c1ccc(NC(=O)Nc2nncs2)cc1	i	i	i	i	nt	nt
CC(C)(C)c1ccc(CNc2ccc([N+](=O)[O-])cn2)cc1	i	i	i	i	nt	nt
COc1cc(/C=C/C(=O)OCC(=O)Nc2ccc(C)cc2[N+](=O)[O-])ccc1O	i	i	i	38.5	i	i
CCN(CC)c1ccc(NC(=O)c2ccc(=O)[nH]c2)cc1S(=O)(=O)Nc1ccccc1OC	i	i	i	i	nt	nt
O=[N+]([O-])c1ccc(C=NNc2ccc(S(=O)(=O)O)cc2)cc1	i	i	i	73.3	i	i
Cc1nc2ccc(N)cc2c(=O)n1Cc1ccc(Cl)cc1	i	i	i	i	nt	nt
CN1C[C@H](C(=O)N[C@]2(C)O[C@@]3(O)[C@@H]4CCCN4C(=O)[C@H](Cc4ccccc4)N3C2=O)CC2c3cccc4[nH]cc(c34)C[C@H]21 (stereo partly drawn)	55.5	i	i	33.6!	i	i	FAS-TE inh conf=51.5
COc1cccc(-c2ncc3ccccc3c2COC(=O)CCCC(=O)O)c1	i	i	i	i	nt	nt

Screening results (PubChem BioAssay)
